Legend:
[1] = test system: Melan-a mouse melanocytes; assay: Melanin content assay in Melan-a cells; format: cell-based; settings: αMSH (10 nM) induced Melan-a cells (Fig. 6B)
How it was run: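 Immortal non-tumorigenic mouse melanocytes kept in RPMI 1640 with 10% FBS, 1% penicillin/streptomycin and 200 nM TPA at 37℃, 10% CO2, subcultured every 4th day. Melanin content measured under αMSH (10 nM) stimulation and expressed as % of untreated control alongside MTT viability. Mean±SD; unpaired t-test.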

[2] = test system: B16F10 mouse melanoma cells; assay: Melanin content assay in B16F10 cells; format: cell-based; settings: αMSH (10 nM) induced B16F10 melanoma cells (Fig. 6A)
How it was run: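 B16F10 cells grown in DMEM with 10% FBS and 1% penicillin/streptomycin at 37℃, 5% CO2, under αMSH (10 nM) stimulation. Seeded in 12-well plates for 24 h, refed and held 48 h in triplicate cultures, then trypsinised. Washed twice in PBS, lysed in 1 N NaOH/10% DMSO at 80℃ for 1 h; absorbance 405 nm versus untreated cells. Mean±SD; unpaired t-test.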

[3] = test system: Mushroom tyrosinase (EC 1.14.18.1); assay: In vitro mushroom tyrosinase assay; format: biochemical
How it was run: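 Mushroom tyrosinase (EC 1.14.18.1), enzyme stock 1,100 units/ml (0.516 mg/ml) in 0.1 M phosphate buffer, mixed with phosphate buffer, test compound or reference inhibitor, and 5 mM L-dopa solution. Incubated 10 min at 37℃; dopachrome read at 475 nm. % inhibition = (ΔAcontrol−ΔAsample)/ΔAcontrol×100; IC50 = concentration giving 50% inhibition. Triplicate wells; experiments run at least three times; mean±SD, unpaired t-test.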

| dose dependence of mushroom tyrosinase inhibition ([3]; 5, 10, 20, 40, and 80 µM (Fig. 4, 5)) | maximum inhibitory effect of tyrosinase activity ([3]; in vitro tyrosinase screening, as restated in the discussion) | Compound | effect on melanin content (in words) [1] | effect on melanin content (in words) [2] |
| --- | --- | --- | --- | --- |
|  |  | OC[C@H]1O[C@@H](Oc2ccc(O)cc2)[C@H](O)[C@@H](O)[C@@H]1O [Arbutin, hydroquinone-beta-D-glucopyranoside] | inhibited melanin content | inhibited melanin content |
| dose-dependent inhibition | 84% | KA-CDPGYIGSR [KA-CR9] |  |  |

From PMC5064183 (Annals of Dermatology, 2016)
